Source: article PMC4887451 (Natural product communications, 2015)
Values after ≈ are worked out from the molar mass of the structure shown.

Columns and labels:
Format in all cases: cell-based
[1] = test system: Candida glabrata ATCC 90030; assay: antifungal screening; conditions: Nakaseomyces glabratus, ATCC90030, read-out: IC50 against Candida glabrata
Procedure, shortened: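 Tested alongside C. albicans ATCC 90028, C. krusei ATCC 6258, Cryptococcus neoformans ATCC 90113 and Aspergillus fumigatus ATCC 204305, following a previously described procedure. IC50 derived by curve fitting. Amphotericin B was the positive control.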

[2] = test system: Trypanosoma brucei brucei; assay: antitrypanosomal Alamar Blue assay on Trypanosoma brucei trypomastigotes
Procedure, shortened: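 Trypomastigote cultures of T. brucei brucei exposed to test compound, with viability read by Alamar Blue. DFMO served as positive control.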

[3] = test system: chloroquine-resistant (W2) Plasmodium falciparum; assay: antiplasmodial screening by plasmodial LDH activity, W2 strain; conditions: for selectivity index (SI), ratio of VERO IC50 to W2 IC50: VERO mammalian cell line
[4] = test system: chloroquine-sensitive (D6) Plasmodium falciparum; assay: antiplasmodial screening by plasmodial LDH activity, D6 strain; conditions: for selectivity index (SI), ratio of VERO IC50 to D6 IC50: VERO mammalian cell line

O=c1c(O)c(-c2ccc(O)c(O)c2)oc2cc(O)cc(O)c12 [Compound 16, quercetin]
IC50 [1]: 8.66 µg/mL (≈ 28.7 µM)

NCCCC(N)(C(=O)O)C(F)F (centres unmarked) [DFMO, difluoromethylornithine, reference compound]
IC50, trypanocidal activity against Trypanosoma brucei brucei [2]: 2.30 µg/mL (≈ 12.6 µM) | IC90, trypanocidal activity against Trypanosoma brucei brucei [2]: 5.20 µg/mL (≈ 28.5 µM)

C[C@@H]1O[C@@H](Oc2cc(O)c3c(=O)c(O)c(-c4ccc(O)c(O)c4)oc3c2)[C@H](O)[C@H](O)[C@H]1O [Compound 15, quercetin-7-O-α-L-rhamnopyranoside]
IC50, trypanocidal activity against Trypanosoma brucei brucei [2]: 9.02 µg/mL (≈ 20.1 µM) | IC90, trypanocidal activity against Trypanosoma brucei brucei [2]: > 10 µg/mL

C=C[C@]1(C)CC[C@H](C(C)(C)O[C@@H]2O[C@H](CO[C@@H]3OC[C@@H](O)[C@H](O)[C@H]3O)[C@@H](O)[C@H](O)[C@H]2O)O1 (relative stereo) [Compound 9, (3S, 6R) cis-linalool 3,6 oxide, O-β-D-xylopyranosyl-(1″→6′)-β-D-glucopyranoside]
IC50, trypanocidal activity against Trypanosoma brucei brucei [2]: 8.18 µg/mL (≈ 17.6 µM) | IC90, trypanocidal activity against Trypanosoma brucei brucei [2]: > 10 µg/mL

COC(=O)C1(O)CC(O)C(OC(=O)/C=C/c2ccc(O)c(O)c2)C(OC(=O)/C=C/c2ccc(O)c(O)c2)C1 (centres unmarked) [Compound 20, 4,5-dicaffeoyl quinic acid methyl ester]
selectivity index (SI), ratio of VERO IC50 to W2 IC50 [3]: > 1 | IC50 against chloroquine-resistant (W2) Plasmodium falciparum ([3]; plasmodial LDH activity): 4.53 µg/mL (≈ 8.54 µM) | selectivity index (SI), ratio of VERO IC50 to D6 IC50 [4]: > 1.4 | IC50 against chloroquine-sensitive (D6) Plasmodium falciparum ([4]; plasmodial LDH activity): 3.29 µg/mL (≈ 6.2 µM)

C[C@@H]1[C@H](O)[C@@H](C)/C=C/C=C/C=C/C=C/C=C/C=C/C=C/[C@H](O[C@@H]2O[C@H](C)[C@@H](O)[C@H](N)[C@@H]2O)C[C@@H]2O[C@](O)(C[C@@H](O)C[C@@H](O)[C@H](O)CC[C@@H](O)C[C@@H](O)CC(=O)O[C@H]1C)C[C@H](O)[C@H]2C(=O)O [AMB, amphotericin B, reference compound]
IC50 [1]: 0.34 µg/mL (≈ 0.368 µM)

CCN(CC)CCCC(C)Nc1ccnc2cc(Cl)ccc12 (centres unmarked) [chloroquine, reference compound]
selectivity index (SI), ratio of VERO IC50 to W2 IC50 [3]: > 2.1 | selectivity index (SI), ratio of VERO IC50 to D6 IC50 [4]: > 9
